Compound activity as filed in PubChem BioAssay.
CHRM5 antagonist: human M5 muscarinic receptor antagonists, primary screen, CHO cells, Fluo-8 calcium fluorescence; Muscarinic acetylcholine receptor M5 (Homo sapiens), P08912; CHO-hM5 cells, ACh EC80; inhibition, % at 3 µM; hit rate 0.59% among 360,000; AID 624040, 2012;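 active = inhibition above a per-plate cutoff, the mean of that plate's test compounds plus 3 SD, cut at about 27% in these data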;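 also: 0% = acetylcholine EC80 with DMSO and 100% = DMSO without agonist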
Target sequence (P08912 whole entry, looked up): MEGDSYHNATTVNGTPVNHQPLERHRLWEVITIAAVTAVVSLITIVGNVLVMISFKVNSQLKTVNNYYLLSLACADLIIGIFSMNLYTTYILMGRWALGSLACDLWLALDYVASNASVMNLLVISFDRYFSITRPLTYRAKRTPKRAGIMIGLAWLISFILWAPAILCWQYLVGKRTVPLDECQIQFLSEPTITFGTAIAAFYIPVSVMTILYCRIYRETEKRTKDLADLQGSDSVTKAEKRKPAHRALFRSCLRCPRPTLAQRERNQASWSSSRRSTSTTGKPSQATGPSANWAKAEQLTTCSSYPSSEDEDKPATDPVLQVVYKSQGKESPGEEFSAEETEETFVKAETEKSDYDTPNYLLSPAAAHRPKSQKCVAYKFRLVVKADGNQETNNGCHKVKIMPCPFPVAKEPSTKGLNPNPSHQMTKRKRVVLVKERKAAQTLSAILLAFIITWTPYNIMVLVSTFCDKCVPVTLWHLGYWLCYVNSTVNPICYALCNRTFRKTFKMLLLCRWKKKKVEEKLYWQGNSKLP
M5 PAM: human M5 muscarinic receptor positive allosteric modulators, primary screen, CHO-K1 cells, Fluo-8 calcium fluorescence. Muscarinic acetylcholine receptor M5 (Homo sapiens), P08912. CHO-K1 hM5, ACh EC20 PAM; 0% = ACh EC20, 100% = ACh EC100. activation, % at 3 µM. hit rate 0.3% among 360,000;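 active = activation above the run cutoff, the mean activation of all test compounds plus 3 SD, cut at about 18% in these data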
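system = human M5 receptor in CHO-K1 cells | compound = one concentration, 3 µM final (nominal) | schedule = Post-acetylcholine fluorescence recording 140 s | signal = Fluo-8 calcium dye fluorescence, kinetic read | benchmarks = low control EC20 acetylcholine (0%), high control EC100 acetylcholine (100%) | repeats = singlicate, one well per test compound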
CHO-K1 Ca antag: nonselective inhibitor or artifact in parental CHO-K1 cells | AID 602250 | ATP-induced calcium, Fluo-8 fluorescence | hit rate 0.6% among 360,000 | inhibition, % at 3 µM;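 active = inhibition above a per-plate cutoff, the plate's mean sample inhibition plus 3 SD, cut at about 24% in these data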;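 also: 0% = DMSO plus EC80 ATP and 100% = DMSO alone without ATP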
CHO-K1 Ca ag: counter-screen for M1 agonists: effect in parental CHO-K1 cells; Fluo-8 calcium fluorescence; scaled to maximal ATP response, vehicle zero; activation, % at 3 µM; hit rate 0.48% among 360,000; in the data active = activation above about 15%;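 also: untransfected CHO-K1 host cells lacking M1 receptor as counterscreen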
M5 ag: human M5 muscarinic receptor agonists, primary screen, CHO-K1 cells, Fluo-8 calcium fluorescence; Muscarinic acetylcholine receptor M5 (Homo sapiens), P08912; AID 624037, 2012; hit rate 0.19% among 360,000; CHO-K1 hM5 cells; 0% DMSO wells, 100% maximal acetylcholine response; activation, % at 3 µM;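 active = activation above the run's mean over test compounds plus 3 SD, cut at about 23% in these data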;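 also: signal is peak over basal fluorescence ratio across the kinetic read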
CHO-K1 Ca PAM: nonselective calcium activators in parental CHO-K1 cells, primary screen, counter-screen for M1 PAM project, cell-based, Fluo-8 calcium fluorescence, full deck, 1536-well. activation, % at 3 µM. ATP EC20; 0% at ATP EC20, 100% at ATP max. hit rate 0.02% among 360,000;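 active = activation above the run cutoff, the mean activation of all test compounds plus 3 SD, cut at about 40% in these data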;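 also: peak over basal fluorescence ratio in a 140 s read after ATP addition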
* = called active by the depositor. Rows were chosen to be rich in hits. Some 1.7% of all compounds tested hit in one or more screens of this group.

SMILES	CHRM5 antagonist	M5 PAM	CHO-K1 Ca antag	CHO-K1 Ca ag	M5 ag	CHO-K1 Ca PAM
COc1ccc([C@@H]2C[C@H]3[C@@H](CN2S(=O)(=O)c2ccccc2)C(=O)C[C@@H](c2cccc(Cl)c2)N3S(=O)(=O)c2ccc(C)cc2)cc1	0.7	2.2	23.9*	1.7	3.5	8.5
Cc1[nH]n(C(N)=S)c(=O)c1N=Nc1cccc([N+](=O)[O-])c1C	16.0	-11.7	9.8	25.8*	3.2	-2.5
Cc1ccc(N2C(=O)N(CC(=O)Nc3ccccc3C)C(=O)C2C)cc1 (stereo unspecified)	-39.9	19.4*	7.4	0.2	1.7	-19.7
C[N+](C)(C)CCOC(=O)C1(c2ccccc2)CCCC1	99.1*	-15.3	-12.5	0.7	-11.8	15.5
O=C(Nc1ccc(N2CCN(C(=O)c3ccco3)CC2)c(Cl)c1)c1cc2ccccc2o1	30.5*	-23.0	7.8	6.2	1.8	16.4
C=CCNC(=S)N/N=C/c1ccc(C)cc1C	-14.6	21.2*	-3.6	-0.2	1.1	-3.5
CC(C)OC(=O)CSc1nnc(CNc2ccc(Cl)cc2)n1Cc1ccccc1	18.6	-27.2	36.4*	3.6	1.5	-7.9
COc1ccccc1Nc1nc2cc(C)ccc2cc1C#N	-3.2	-5.6	10.1	15.7*	-2.4	14.0
COc1cccc(NC(=O)CCC2CCN(C(=O)Cc3cccc(F)c3)CC2)c1	15.6	2.5	-3.9	2.6	-2.7	11.8
CCc1ccccc1-n1c(SCC(=O)NC)nnc1-c1ccco1	-16.4	18.2*	-0.5	0.5	8.6	-7.6
C[C@@H]1ON(C)[C@H]2C[C@H]3c4[nH]c5ccccc5c4CCN3C(=O)[C@@H]12	-9.9	-2.9	-1.9	0.5	2.6	0.6
CCOc1ccc(/C=N/Nc2nc(C)cs2)c(O)c1	1.4	2.0	11.4	0.1	2.0	-15.5
CCN(CC)CCOC(c1ccccc1)c1ccc(C)cc1 (stereo unspecified)	75.2*	-18.9	1.2	1.1	-7.8	19.4
O=C1NC(=Nc2ccccc2Cl)S/C1=C\c1cc([N+](=O)[O-])ccc1O	12.3	-3.2	11.4	5.8	31.5*	-9.9
O=C(Nc1nccs1)c1cc([N+](=O)[O-])ccc1Cl	-13.2	16.1	13.4	0.0	8.2	-18.9
CCOc1ccc(NS(=O)(=O)c2ccc(NC(=S)NC(=O)CC(C)C)cc2)cc1	20.0	-2.8	8.2	10.6	10.3	19.2
CCCN(CCC)Cc1c(C(=O)N/N=C/c2c[nH]c3ccccc23)nnn1-c1nonc1N	-1.2	0.2	1.2	0.7	-4.1	-11.7
COc1ccc(NC(=O)CN(c2ccccc2F)S(=O)(=O)c2ccc(C)cc2)c(OC)c1	11.7	-5.9	3.6	-0.1	0.3	-2.6
O=C(Cn1cnc2cc([N+](=O)[O-])ccc2c1=O)Nc1ccccc1-c1ccccc1	1.5	0.5	-14.6	3.7	1.7	21.2
COc1ccc(/C=C/C(=O)NNc2c(F)c(F)cc(F)c2F)cc1OC	-9.4	6.3	25.0*	-0.2	8.6	-7.4
COc1cccc(CNc2cnc3ccccc3c2)c1O	21.1	-20.9	7.3	15.7*	13.4	4.4
COc1cc(C(=O)O/N=C2/C=C(C)C(=O)C=C2C)cc(OC)c1OC	13.2	-8.0	18.4	-0.2	-0.8	-9.9
COc1ccccc1C(=O)NC(=O)COC(=O)c1cccc(C)c1O	9.3	2.0	13.6	15.1*	1.0	-11.1
O=C(CSc1ccc(Br)cc1)NCC1CCCO1 (stereo unspecified)	-7.2	1.6	-12.7	0.2	0.0	19.0
O=C(c1ccc(OC2CCN(Cc3ccccn3)CC2)cc1)N1CCCC(O)C1 (stereo unspecified)	-10.8	23.7*	-12.8	0.8	-10.5	11.6
SMILES	CHRM5 antagonist	M5 PAM	CHO-K1 Ca antag	CHO-K1 Ca ag	M5 ag	CHO-K1 Ca PAM
CCOC(=O)Nc1ccc2c(c1)N(C(=O)CNC)c1ccccc1CC2	7.4	-5.3	-14.2	1.0	-0.9	2.7
COc1ccc(Br)c(C(=O)N2CCCC2(C)C(=O)NCC(C)C)c1 (stereo unspecified)	9.0	-1.1	26.7*	-0.8	-0.5	-16.4
COc1cccc(C2C(C(N)=O)=C(C)Nc3nc(CCCO)nn32)c1OC (stereo unspecified)	-2.8	-0.7	-5.8	0.5	1.2	17.2
Nc1c(C(=O)NCc2ccc3c(c2)OCO3)nnn1Cc1ccc(Br)cc1	5.3	6.6	-2.6	17.9*	30.1*	19.3
Cc1ccc(S(=O)(=O)N(CC(=O)N/N=C/c2cccc(Cl)c2)c2cccc3cccnc23)cc1	5.6	-0.4	24.0*	0.2	-3.0	-9.7
O=C(Cn1c(=O)oc2cc(S(=O)(=O)N3CCCC3)ccc21)NCc1ccccn1	-2.2	2.0	1.9	0.5	-1.5	-5.7
O=C(COC(=O)CNC(=O)c1ccc(Cl)cc1Cl)NC1CCCCCCC1	0.3	0.8	2.4	1.1	3.7	0.1
CCN(CC)C(=O)c1ccc(COc2ccc(Cl)c(C)c2)o1	31.0*	-22.6	20.4	10.2	2.1	3.8
Cc1ccc(SCCC(=O)N2CCCC2)cc1	1.5	-1.1	-0.7	8.4	1.6	12.2
COc1ccc(Nc2ncnc3sccc23)cc1OC	9.4	-7.0	-11.0	0.1	-1.7	2.6
O=C(NCc1cccc(F)c1)c1cccc2c1C(=O)c1ccc(N3CCC(Cc4ccccc4)CC3)cc1S2(=O)=O	27.8*	-5.8	-2.8	6.3	13.7	17.4
CCC(C)N1CCNCC1 (stereo unspecified)	4.0	7.9	25.1*	-0.1	2.4	-14.4
CCN(CC)CCOC(=O)C1(c2ccc([N+](=O)[O-])cc2)CCCC1	83.8*	-18.8	-5.5	0.5	-1.7	8.0
CC(C)Cc1ccc(C(C)C(=O)Nc2nccs2)cc1 (stereo unspecified)	26.2	-0.7	7.8	16.5*	38.4*	21.7
Cc1cc(/C=N/NC(=O)c2ccsc2)c(C)n1-c1cnccn1	0.1	28.2*	6.1	0.4	3.0	-10.4
COc1ccc(S(=O)(=O)N(C)CC(=O)NCC2CCCO2)cc1OC (stereo unspecified)	9.5	-2.4	-4.5	0.4	-1.2	-7.7
O=C(O)CCC(=O)NNc1nc2ccccc2nc1-c1ccccc1	0.3	18.8*	11.0	0.4	0.5	-8.2
CC(C)Cn1c(-c2ccc(Br)cc2)c[nH]c1=S	1.5	-23.0	-23.4	15.3*	-6.7	24.2
CCOC(=O)c1cc(-c2ccccc2)sc1NC(=O)COC(=O)c1cccc(S(N)(=O)=O)c1	-4.1	-4.4	1.5	0.0	-2.5	4.2
